Screening data: PubChem BioAssay, several laboratories
A selection: hits, their analogues and other compounds. The true share with any hit is near 6.7%.
CSC inhib: blocks cancer stem cells | inhibition, % at 7.5 µM | AID 2717 | cancer stem cell-like cells viability, luminescence | 300,000 compounds, 1.1% hits; in the data active = inhibition above about 75%; tested in HMLE shEcad cells
CHOP inhibitor: CHOP inhibition in unfolded protein response; CHO-K1 CHOP-promoter luciferase, tunicamycin-induced, 15-18 h; AID 2732; inhibition, % at 10 µM; 220,000 compounds, 3.8% hits;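 active = compounds that reduced the stress-induced luciferase reporter signal by more than about 70% of percent inhibition, limit read from the data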;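 note: 0% = tunicamycin plus vehicle and 100% = wells without tunicamycin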
Beta cell apopt: beta cell apoptosis inhibition | INS-1E cytokine-induced death, ATP luminescence, 48 h; percent of positive-control rescue, neutral wells zero | protection from apoptosis, % (no concentration beside the values) | 300,000 compounds, 0.8% hits | AID 435005;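 active = Every replicate reaches about 75%, or at least half do and their mean reaches it too, limit read from the data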;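 note: 0% = cytokine-treated negative control wells and 100% = positive control rescue; higher means more ATP so stronger rescue from cytokine killing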
NR3A LBD binder: NR3A (human) ligand-binding domain modulation | NR3A LBD differential scanning fluorimetry, Tm shift; 0% = protein alone, 100% = glycine-bound protein | Tm shift relative to glycine control, % at 25 µM | 340,000 compounds, 2.5% hits | AID 1259313;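 active = melting temperature shift of at least 10% of the positive control shift, at one fixed dose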
PREPL inh: inhibits the human prolyl oligopeptidase-like enzyme; recombinant PREPL, fluorescence polarization activity-based probe; Q4J6C6; 320,000 compounds, 0.68% hits; inhibition, % at 5.96 µM; in the data active = inhibition above about 43%;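 note: 0% = enzyme with DMSO and 100% = wells lacking enzyme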
Target sequence (Q4J6C6 whole entry, looked up): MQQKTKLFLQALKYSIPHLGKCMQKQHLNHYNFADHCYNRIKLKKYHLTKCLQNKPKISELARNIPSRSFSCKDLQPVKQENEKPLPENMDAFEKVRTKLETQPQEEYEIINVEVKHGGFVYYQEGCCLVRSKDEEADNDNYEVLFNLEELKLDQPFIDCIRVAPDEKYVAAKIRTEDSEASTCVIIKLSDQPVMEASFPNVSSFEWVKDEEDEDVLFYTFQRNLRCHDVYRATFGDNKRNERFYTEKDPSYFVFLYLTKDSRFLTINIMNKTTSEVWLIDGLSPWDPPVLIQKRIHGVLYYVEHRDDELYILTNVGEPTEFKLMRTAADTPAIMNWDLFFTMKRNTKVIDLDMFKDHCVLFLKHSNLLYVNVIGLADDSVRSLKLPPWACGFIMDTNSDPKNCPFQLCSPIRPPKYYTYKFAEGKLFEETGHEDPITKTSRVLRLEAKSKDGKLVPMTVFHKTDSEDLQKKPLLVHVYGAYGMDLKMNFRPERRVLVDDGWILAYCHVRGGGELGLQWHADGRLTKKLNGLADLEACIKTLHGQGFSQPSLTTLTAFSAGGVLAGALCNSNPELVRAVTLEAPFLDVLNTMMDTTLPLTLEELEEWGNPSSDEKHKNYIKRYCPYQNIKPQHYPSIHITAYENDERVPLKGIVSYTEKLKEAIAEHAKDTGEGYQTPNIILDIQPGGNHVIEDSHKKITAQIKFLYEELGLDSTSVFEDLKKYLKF
T cruzi inh: blocks replication of Trypanosoma cruzi; T. cruzi beta-gal in NIH3T3, luminescence, 90 h; inhibition, % (no concentration beside the values); 300,000 compounds, 1.4% hits; AID 1885;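 active = mean inhibition across valid replicates above about 55%, limit read from the data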;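 note: signal also drops with host cell toxicity which is not excluded here; 0% = plate median of DMSO wells and 100% = zero luminescence signal; higher percent means less beta-gal luminescence so fewer parasites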
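Read-out: Parasite load inhibition, % | Test system: Mouse NIH/3T3 fibroblasts infected with β-gal-expressing T. cruzi Tulahuen C4 | Amount: 5,000 cells/well | Medium: DMEM, 2% fetal bovine serum | Signal: GalScreen β-gal luminescence, detergent lysis, 60 min | Timing: 3 h attach, ≥90 h co-culture | Also added: Tulahuen C4 trypomastigotes, 5000/well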
Numbers without * were called inactive.

Results for CCn1c(SCC(=O)NCc2ccccc2)nnc1-c1ccccc1O ?
CSC inhib: -1; CHOP inhibitor: 82*; Beta cell apopt: 2; NR3A LBD binder: -1; PREPL inh: -1; T cruzi inh: -3

How did CCN1C(=O)c2ccc(C(=O)Nc3ccc(O)cc3C)cc2C1=O do in these assays?
CSC inhib: -17; Beta cell apopt: -1; NR3A LBD binder: 0; PREPL inh: 19; T cruzi inh: -21

What do the screens show for `COc1ccccc1CNc1nc2nc(C)cc(=O)n2[nH]1`?
CSC inhib: 3; CHOP inhibitor: -29; Beta cell apopt: -1; NR3A LBD binder: -8; PREPL inh: 7; T cruzi inh: -4

What do the screens show for `COc1ccc(/C=N/NC(=O)c2ccncc2)cc1CN1CCOCC1`?
CSC inhib: -15; CHOP inhibitor: 5; Beta cell apopt: 4; NR3A LBD binder: 12*; PREPL inh: -3; T cruzi inh: -8

How did CCCn1c(CCC(=O)O)nc2cc(S(=O)(=O)N3CCCC3)ccc21 do in these assays?
CSC inhib: -5; CHOP inhibitor: 12; Beta cell apopt: -3; NR3A LBD binder: -2; PREPL inh: -39; T cruzi inh: -3

How did CC(C)(C)c1cc[n+](C2=C([O-])c3ccccc3C(=O)/C2=N\S(=O)(=O)c2ccccc2)cc1 do in these assays?
CSC inhib: 27; CHOP inhibitor: 24; Beta cell apopt: 82*; NR3A LBD binder: 1; PREPL inh: 9; T cruzi inh: 13

What do the screens show for `O=C(Nc1ccc(Cl)c(Cl)c1)Nc1cc(C(=O)NC2CC2)ccc1Cl`?
CSC inhib: 22; CHOP inhibitor: 36; Beta cell apopt: 25; PREPL inh: 2; T cruzi inh: 45

What do the screens show for `CC(C)(C)NC(=O)CCN(/N=C/c1ccccc1O)C1=NS(=O)(=O)c2ccccc21`?
CSC inhib: -14; Beta cell apopt: -2; NR3A LBD binder: -3; PREPL inh: -11; T cruzi inh: -6

What do the screens show for `C=C(C)COc1ccc(-c2nc(N)ncc2-c2ccc(OC)cc2)c(O)c1`?
CHOP inhibitor: 103*

Results for C=CCNC(=O)c1ccc(-n2cccc2)cc1 ?
CSC inhib: 0; CHOP inhibitor: 23; Beta cell apopt: -1; NR3A LBD binder: -1; PREPL inh: 0; T cruzi inh: 6

Results for O=S(=O)(NCCN1CCCC1)c1ccc(Br)cc1 ?
CSC inhib: -6; Beta cell apopt: -5; NR3A LBD binder: 1; PREPL inh: -23; T cruzi inh: 3

What do the screens show for `Cc1nn2cc(-c3ncc(C(F)(F)F)cc3Cl)cnc2c1Br`?
CSC inhib: 5; CHOP inhibitor: 74*; Beta cell apopt: 0; NR3A LBD binder: 0; PREPL inh: -7; T cruzi inh: -26

How did COc1cc(NC(=O)CCc2c(C)noc2C)c(Cl)cc1C(=O)O do in these assays?
CSC inhib: -12; Beta cell apopt: -5; NR3A LBD binder: 1; PREPL inh: 1

How did CN1CCN(c2nc(-c3ccccc3O)nc3ccccc23)CC1 do in these assays?
CSC inhib: 9; Beta cell apopt: 4; PREPL inh: -25; T cruzi inh: 43

What do the screens show for `COc1ccc(Cl)cc1NC(=O)C(C)N1CCN(C/C=C/c2ccccc2)CC1` (centres undefined)?
CSC inhib: 3; CHOP inhibitor: 74*; Beta cell apopt: 7; NR3A LBD binder: -6; PREPL inh: -29; T cruzi inh: 45

How did O=C(C1=C(O)/C(=C/c2ccc(O)cc2)CCC1)C(F)(F)F do in these assays?
CSC inhib: 9; CHOP inhibitor: 8; Beta cell apopt: -3; NR3A LBD binder: 12*; PREPL inh: 12

Results for Cn1c(=O)c(C(=O)c2ccc(S(C)(=O)=O)c(Cl)c2Cl)c(O)c2ccccc21 ?
CSC inhib: 1; Beta cell apopt: -5; NR3A LBD binder: 0; PREPL inh: 1; T cruzi inh: -18

Results for O=C(C1CCN(c2nnc(-n3cccc3)s2)CC1)N1CCN(c2cccc(C(F)(F)F)c2)CC1 ?
CSC inhib: -10; CHOP inhibitor: 77*; Beta cell apopt: 17; NR3A LBD binder: 0; PREPL inh: 34; T cruzi inh: 34

How did CCOC(=O)C1=C(c2ccccc2)OC(N)=C(C#N)C1c1ccc(Cl)s1 (centres undefined) do in these assays?
CSC inhib: 11; CHOP inhibitor: 78*; Beta cell apopt: -2; NR3A LBD binder: -26; PREPL inh: 13; T cruzi inh: -14

How did O[C@@H]([C@H](O)[C@H](O)CBr)[C@H](O)CBr do in these assays?
CSC inhib: -2; Beta cell apopt: -5; NR3A LBD binder: 1; PREPL inh: 1; T cruzi inh: -14

Results for COc1ccc(C(=O)CCC(=O)Nc2cccc(Cl)c2)cc1 ?
CSC inhib: -7; CHOP inhibitor: 14; Beta cell apopt: -8; NR3A LBD binder: 0; PREPL inh: -12; T cruzi inh: 3

Results for COc1ccc(CCNc2c3ccccc3nc3ccccc23)cc1OC ?
CSC inhib: 13; CHOP inhibitor: 2; Beta cell apopt: 77*; NR3A LBD binder: -1; PREPL inh: -37; T cruzi inh: 27

What do the screens show for `Cc1sc2ncn(CCn3cnc4sc(C)c(C)c4c3=O)c(=O)c2c1C`?
CSC inhib: -18; CHOP inhibitor: 90*; Beta cell apopt: 7; NR3A LBD binder: 0; PREPL inh: -4; T cruzi inh: 0

What do the screens show for `Cc1ccc(C)c(Oc2ccc(S(=O)(=O)N3CCN(C)CC3)cn2)c1`?
CSC inhib: -8; Beta cell apopt: 1; NR3A LBD binder: 0; PREPL inh: -9; T cruzi inh: 55*

Results for Cc1ccc2[nH]c(C(=O)N3CCN(C(c4ccccc4)c4ccccc4)CC3)cc2c1 ?
CSC inhib: 19; Beta cell apopt: 20; NR3A LBD binder: 1; PREPL inh: 17; T cruzi inh: 11

How did O=C(OCCNc1nc(-c2ccccc2)nc2ccccc12)c1cccnc1 do in these assays?
CSC inhib: 5; CHOP inhibitor: 23; Beta cell apopt: 1; NR3A LBD binder: -7; PREPL inh: -3; T cruzi inh: 47

How did O=C(Cc1ccccc1)Nc1ccc(S(=O)(=O)N2CCOCC2)cc1 do in these assays?
CSC inhib: 4; Beta cell apopt: 4; NR3A LBD binder: -2; PREPL inh: -3; T cruzi inh: -3

How did Cc1cccc(OCCCCc2c(C)n[nH]c2C)c1C do in these assays?
CSC inhib: 25; CHOP inhibitor: 95*; Beta cell apopt: 39; NR3A LBD binder: 2; PREPL inh: 6; T cruzi inh: -5

What do the screens show for `O=C(NCc1ccc2c(c1)OCO2)c1ccc(CS(=O)(=O)Cc2cccc(Cl)c2)o1`?
CSC inhib: -9; CHOP inhibitor: 29; Beta cell apopt: 1; NR3A LBD binder: 1; PREPL inh: -4; T cruzi inh: 20

Results for Cc1ccc(S(=O)(=O)N2[C@@H](c3ccc(C(C)C)cc3)C(C(=O)O)=C[C@H]2C(C)(C)C)cc1 ?
NR3A LBD binder: -1; PREPL inh: 6

What do the screens show for `Cc1cc(C)cc(NC(=O)CCc2nc3sc4c(c3c(=O)[nH]2)CCCC4)c1`?
CSC inhib: 89*; NR3A LBD binder: 2; PREPL inh: -5; T cruzi inh: -5
